From PubChem
ALR inh – inhibitors of human ALR sulfhydryl oxidase, primary screen, biochemical, H2O2 detection, HRP-luminol luminescence, single point; FAD-linked sulfhydryl oxidase ALR (Homo sapiens), P55789; actives 3.8% (n = 290,000); inhibition, % (concentration not given with the values); purified ALR, DTT oxidation;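 active = mean replicate inhibition above about 79%, with every replicate also reaching it, limit read from the data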
Target sequence (P55789 whole entry, looked up): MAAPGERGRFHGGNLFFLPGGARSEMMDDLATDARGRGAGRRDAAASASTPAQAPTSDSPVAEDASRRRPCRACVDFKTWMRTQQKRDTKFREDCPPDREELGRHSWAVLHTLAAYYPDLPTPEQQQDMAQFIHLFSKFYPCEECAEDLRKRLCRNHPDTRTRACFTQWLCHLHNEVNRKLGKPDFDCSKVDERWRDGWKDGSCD
T cell modulator – modulators of CD8 T cell-vesicle binding, primary screen, mouse 2C CD8+ T cells, flow cytometry; 2C CD8+ T cell-vesicle binding; hits give low values; response (vesicle binding), % at 7 µM; actives 0.068% (n = 330,000); AID 2052, 2009;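 active = response, share of CD8 T cells binding vesicles, and their 90th percentile fluorescence all below set limits, cut at about 80% in these data, passing the limit was not always enough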;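 note: values below 100% mean blocked vesicle binding to the CD8+ T cells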
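Assay system: 2C TCR transgenic mouse naive CD8+ T cells, MACS-purified | Read-out: CD8+ gate FL2 mean fluorescence as % of same-row positive control | Signal: High-throughput flow cytometry with anti-B7-1 and anti-CD8 staining | Timing: Binding step 1.5 h, 37 °C, antibody labelling 20 min, ice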
N-glyco inh – increase of ERlucT glycosylation luciferase signal, primary screen, N-linked glycosylation inhibitor project, D54 ERlucT cells, luminescence, set 2 | D54 ERlucT glycosylation luciferase reporter, 24 h; percent of 100 nM tunicamycin response | reporter increase, % at 12.5 µM | actives 0.23% (n = 360,000);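 active = mean luciferase reporter signal, scaled so untreated is 0 and the glycosylation-blocking control 100, at or above a set limit in every replicate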;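 note: luciferase carries N-glycosylation sites so blocking glycosylation raises the light; 0% = median of neutral control wells and 100% = median of 100 nM tunicamycin wells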
An asterisk follows results filed as active. The entries come from a sample that favours hits as a whole.

How did CCn1c2ccccc2c2cc(NC(=O)CSc3nnc(-c4ccccc4OC)n3N)ccc21 do in these assays?
ALR inh: -12; T cell modulator: 321; N-glyco inh: 0

How did CN(CC(=O)Nc1cccc(F)c1)C(=O)CN1c2cccc3cccc(c23)S1(=O)=O do in these assays?
ALR inh: -19; T cell modulator: 380; N-glyco inh: 2

What do the screens show for `O=C(CSc1nnc(SCc2cccc3ccccc23)s1)Nc1ccc(C(=O)O)cc1`?
ALR inh: 98*; T cell modulator: 178; N-glyco inh: 1

How did O=C(CSc1ncc(S(=O)(=O)c2ccccc2)c(=O)[nH]1)Nc1ccccc1Cl do in these assays?
ALR inh: 78*; T cell modulator: 136; N-glyco inh: 0

Results for Cc1csc(NC(=O)CSc2nnc(-c3cc(C)on3)o2)n1 ?
ALR inh: 94*; T cell modulator: 148; N-glyco inh: 5

How did CS(=O)(=O)Nc1ccccc1C(=O)N1CCN(c2ccccc2)CC1 do in these assays?
ALR inh: 98*; T cell modulator: 110

What do the screens show for `N#C/C(=N\Nc1ccccc1)C(N)=S`?
ALR inh: 92*; T cell modulator: 175; N-glyco inh: -1

How did O=c1c(O)c(-c2ccccc2)oc2cc(O)cc(O)c12 do in these assays?
T cell modulator: 248; N-glyco inh: -5

How did CC(=NNC(N)=O)C1=C(O)C(C(C)C)NC1=O (stereo not drawn) do in these assays?
N-glyco inh: 3

What do the screens show for `Nc1cc2nc[nH]c2cc1N`?
N-glyco inh: 3

Results for Oc1ccc(N2CCN(C(c3cccs3)c3nnnn3CCc3ccccc3)CC2)cc1 (stereo not drawn) ?
ALR inh: 96*; T cell modulator: 227; N-glyco inh: -4

Results for NC(CSCc1ccccc1Cl)C(=O)O (stereo not drawn) ?
ALR inh: 58; T cell modulator: 446; N-glyco inh: -1

How did CCOc1ccc2ccccc2c1/C=N/NC(=O)c1cc(C)[nH]n1 do in these assays?
T cell modulator: 467; N-glyco inh: 3

What do the screens show for `O=C(COc1nncc2ccccc12)NCCC1=CCCCC1`?
T cell modulator: inactive; N-glyco inh: 0

What do the screens show for `CN1C(=O)C(c2nnc(Nc3cccc4ccccc34)s2)C2CC1(C)Oc1ccccc12` (stereo not drawn)?
ALR inh: -5; T cell modulator: 536; N-glyco inh: -5

What do the screens show for `C[C@H]1CN[C@@H](CCO)/C1=C\c1ccccc1`?
N-glyco inh: 1

What do the screens show for `COc1ccc(-n2c(COc3ccccc3)n[nH]c2=S)cc1`?
ALR inh: 40; T cell modulator: 0; N-glyco inh: 2

Results for Cc1ccc2nc(SCC(=O)Nc3ccc(C)c([N+](=O)[O-])c3)[nH]c2c1 ?
ALR inh: 87*; T cell modulator: 562; N-glyco inh: -5

Results for Cc1ccc2nc(-c3cc(N)cc(N)c3)oc2c1 ?
ALR inh: -3; T cell modulator: 714; N-glyco inh: -6

Results for COc1cccc(NC(=O)CSc2ncc(S(=O)(=O)c3ccccc3)c(=O)[nH]2)c1 ?
ALR inh: inconclusive; T cell modulator: 98; N-glyco inh: 0

What do the screens show for `CCOc1ccccc1Nc1ccc(C(=O)O)cc1N`?
ALR inh: 10; T cell modulator: 187; N-glyco inh: 3

Results for O=C(Nc1ccc2c(c1)OCCO2)c1[nH]c(C(F)(F)F)nc1-c1ccccc1 ?
N-glyco inh: -6

How did CN(/N=C/c1cc(Cl)ccc1O)C1=NS(=O)(=O)c2ccccc21 do in these assays?
T cell modulator: 187; N-glyco inh: 3

What do the screens show for `CCN=c1scc(-c2ccc3c(c2)NC(=O)CO3)n1N=C1CCCC1`?
ALR inh: 91*; T cell modulator: 311; N-glyco inh: -6

How did COc1ccc(C(=O)N(NC(=O)Oc2ccccc2)C(C)(C)C)cc1 do in these assays?
T cell modulator: 224; N-glyco inh: 1

What do the screens show for `CC1(c2ccc(OC(F)F)cc2)NC(=O)N(CC(=O)Nc2ccc(N3CCCCC3)cc2)C1=O` (stereo not drawn)?
ALR inh: 8; T cell modulator: inactive; N-glyco inh: 0

Results for CCCn1c2ccc(C)cc2c2nnc(SCCN3CCOCC3)nc21 ?
ALR inh: 13; T cell modulator: 191; N-glyco inh: -4
